Laboratory results: ChEMBL document CHEMBL2380224, “Fragment-based ligand design of novel potent inhibitors of tankyrases” (J Med Chem, 2013)
pIC50, pKd: −log10 of the molar value.

Experiments:
[1] = target: T1, Poly [ADP-ribose] polymerase tankyrase-2 (Homo sapiens, UniProt Q9H2K2); assay: Binding affinity to 6His-tagged TNKS2 PARP domain (947 to 1162) (unknown origin) expressed in Escherichia coli BL21(DE3) by surface plasmon resonance analysis
T1 sequence (Q9H2K2 whole entry): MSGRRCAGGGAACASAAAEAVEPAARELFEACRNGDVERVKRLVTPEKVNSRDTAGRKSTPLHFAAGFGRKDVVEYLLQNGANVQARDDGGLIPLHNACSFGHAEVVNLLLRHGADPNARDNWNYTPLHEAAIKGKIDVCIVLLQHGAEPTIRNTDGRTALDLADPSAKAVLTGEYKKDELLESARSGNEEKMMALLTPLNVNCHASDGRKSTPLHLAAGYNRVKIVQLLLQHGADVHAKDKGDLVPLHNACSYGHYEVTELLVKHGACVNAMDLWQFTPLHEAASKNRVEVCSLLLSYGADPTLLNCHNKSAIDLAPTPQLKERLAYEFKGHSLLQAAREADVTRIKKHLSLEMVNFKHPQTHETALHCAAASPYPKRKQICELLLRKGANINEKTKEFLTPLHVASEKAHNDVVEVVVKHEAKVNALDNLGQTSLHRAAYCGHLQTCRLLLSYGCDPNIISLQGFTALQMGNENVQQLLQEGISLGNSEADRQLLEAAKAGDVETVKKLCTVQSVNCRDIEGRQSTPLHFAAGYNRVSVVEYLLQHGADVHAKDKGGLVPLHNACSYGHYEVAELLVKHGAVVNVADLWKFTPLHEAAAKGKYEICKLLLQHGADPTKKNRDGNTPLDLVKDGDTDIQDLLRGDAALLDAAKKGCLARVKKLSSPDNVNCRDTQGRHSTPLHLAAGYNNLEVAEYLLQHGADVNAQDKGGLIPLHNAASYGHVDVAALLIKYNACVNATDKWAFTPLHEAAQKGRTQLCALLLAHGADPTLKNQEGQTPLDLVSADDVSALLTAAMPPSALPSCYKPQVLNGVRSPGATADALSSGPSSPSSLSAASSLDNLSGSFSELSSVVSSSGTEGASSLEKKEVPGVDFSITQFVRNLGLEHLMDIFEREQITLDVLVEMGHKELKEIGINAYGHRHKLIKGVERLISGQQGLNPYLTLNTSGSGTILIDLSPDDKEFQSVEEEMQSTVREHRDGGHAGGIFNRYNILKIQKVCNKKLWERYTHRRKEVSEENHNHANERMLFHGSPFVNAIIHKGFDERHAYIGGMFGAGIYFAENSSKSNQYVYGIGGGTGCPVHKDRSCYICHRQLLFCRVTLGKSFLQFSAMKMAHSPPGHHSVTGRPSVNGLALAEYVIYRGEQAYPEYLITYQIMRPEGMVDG
Method in brief: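 SPR on a Biacore instrument. Running buffer: 20 mM PBS pH 7.4, 0.05% Tween20, 2% DMSO. His-tagged TNKS2 (20 μg/mL in 20 mM PBS pH 7.4) was capture-coupled at 10 μL/min onto a Ni²⁺/NHS doubly preactivated NTA chip, to a target of 5000 RU.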

[2] = target: T2, Poly [ADP-ribose] polymerase tankyrase-2 (Homo sapiens) (UniProt Q9H2K2); assay: Binding affinity to TNKS2 PARP domain (947 to 1162) (unknown origin) expressed in Escherichia coli BL21(DE3) assessed as thermal stabilization at 125 uM by differential scanning flourimetric analysis
T2 sequence (whole entry): T1 sequence (Q9H2K2 whole entry)
Method in brief: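 DSF dose−response. TNKS2 at 0.2 mg/mL with SYPRO Orange (5×). Compounds were serially diluted in 100% DMSO at 50× the assay concentration. Chymotrypsin (1/100 TNKS2 mass equivalents) was added to the protein–dye mix just before the run. Scanned 25−80 °C at about 2 °C/min, ex 490/em 575 nm, and Tm shift was taken against the DMSO control.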

Homo sapiens [3] = species on record: Homo sapiens; assay: Selectivity ratio of IC50 for PARP2 (unknown origin) to IC50 for TNKS2 PARP domain (947 to 1162) (unknown origin)
Homo sapiens [4] = species on record: Homo sapiens; assay: Selectivity ratio of IC50 for PARP1 (unknown origin) to IC50 for TNKS2 PARP domain (947 to 1162) (unknown origin)
[5] = target: T3, Protein mono-ADP-ribosyltransferase PARP3 (Homo sapiens, UniProt Q9Y6F1); assay: Inhibition of PARP3 (unknown origin)
T3 sequence (Q9Y6F1 whole entry): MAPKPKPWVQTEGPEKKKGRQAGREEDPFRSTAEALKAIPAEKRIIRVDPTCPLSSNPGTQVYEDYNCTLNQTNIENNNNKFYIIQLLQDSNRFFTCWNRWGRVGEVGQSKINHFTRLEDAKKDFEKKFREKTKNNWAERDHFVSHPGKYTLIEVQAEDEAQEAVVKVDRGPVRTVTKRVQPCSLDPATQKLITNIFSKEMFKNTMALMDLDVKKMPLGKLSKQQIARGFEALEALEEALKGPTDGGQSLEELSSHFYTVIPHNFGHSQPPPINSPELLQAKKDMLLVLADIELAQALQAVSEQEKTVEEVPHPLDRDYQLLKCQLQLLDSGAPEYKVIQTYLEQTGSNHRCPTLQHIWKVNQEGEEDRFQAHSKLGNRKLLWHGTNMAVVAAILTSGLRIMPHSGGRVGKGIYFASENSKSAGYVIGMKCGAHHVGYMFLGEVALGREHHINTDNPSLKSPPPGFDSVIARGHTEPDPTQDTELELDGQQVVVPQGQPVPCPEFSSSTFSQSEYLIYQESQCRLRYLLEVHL

[6] = target: T4, Protein mono-ADP-ribosyltransferase TIPARP (Homo sapiens) (UniProt Q7Z3E1); assay: Inhibition of PARP7 (unknown origin) at 10 uM relative to control
T4 sequence (whole entry): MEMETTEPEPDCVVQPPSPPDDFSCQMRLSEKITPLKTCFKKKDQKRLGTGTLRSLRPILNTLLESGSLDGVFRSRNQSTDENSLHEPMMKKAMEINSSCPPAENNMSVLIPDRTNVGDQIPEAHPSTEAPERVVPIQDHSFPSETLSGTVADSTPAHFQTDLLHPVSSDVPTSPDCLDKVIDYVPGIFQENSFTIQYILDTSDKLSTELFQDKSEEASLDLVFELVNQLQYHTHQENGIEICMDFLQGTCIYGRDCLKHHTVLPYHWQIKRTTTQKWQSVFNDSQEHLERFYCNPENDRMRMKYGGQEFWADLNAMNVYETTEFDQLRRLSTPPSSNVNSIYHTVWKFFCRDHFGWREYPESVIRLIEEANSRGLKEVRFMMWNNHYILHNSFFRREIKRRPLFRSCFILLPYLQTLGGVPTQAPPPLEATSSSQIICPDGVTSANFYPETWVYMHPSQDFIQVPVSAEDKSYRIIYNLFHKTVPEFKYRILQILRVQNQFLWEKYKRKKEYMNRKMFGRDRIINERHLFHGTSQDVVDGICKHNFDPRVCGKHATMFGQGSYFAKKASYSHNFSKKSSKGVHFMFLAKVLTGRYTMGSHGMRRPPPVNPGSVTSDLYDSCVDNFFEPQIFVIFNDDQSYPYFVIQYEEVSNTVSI

pKd [1]: 6.55
ΔTm [2]: 5.1 °C
Ratio IC50 (Homo sapiens [3]): > 100
Ratio IC50 (Homo sapiens [4]): > 100
pIC50 [5]: < 5.00
inhibition [6]: 37%
Structure (SMILES): Cc1cc(=O)[nH]c2cc(-c3ccccc3F)ccc12
